In brackets after ≈: the same amount, converted by molar mass. Activity calls are given as the source filed them. The calls are words filed in the database; no cut-off is given here.
How the values were obtained:
[1] = Intrinsic clearance in human liver microsomes in presence of NADPH by LC-MS/MS method; assay type: ADME, microsome; settings: read-out: CLH
[2] = test system: Staphylococcus aureus; assay: Antibacterial activity against methicillin-resistant Staphylococcus aureus USA300 NRS384 clinical isolate preincubated followed by bacterial subculturing for 2 weeks; assay type: functional
[3] = Half life in human liver microsomes in presence of NADPH by LC-MS/MS method; assay type: ADME, microsome
[4] = test system: Staphylococcus aureus; assay: Antibacterial activity against methicillin-resistant Staphylococcus aureus USA100 NRS382 clinical isolate preincubated followed by bacterial subculturing for 2 weeks; assay type: functional
[5] = test system: Staphylococcus aureus; assay: Bactericidal activity against methicillin-resistant Staphylococcus aureus USA100 NRS382 clinical isolate after 18 hrs by broth microdilution method; assay type: functional; settings: USA100 NRS382, 18 h
How it was run: (§1)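 From MIC wells without visible growth, 5 uL spotted onto Tryptic soy agar, incubated 37 °C for at least 18 h; MBC taken as lowest concentration giving 99.9% growth inhibition.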

[6] = test system: Staphylococcus aureus; assay: Antibacterial activity against methicillin-resistant Staphylococcus aureus USA200 NRS383 clinical isolate preincubated followed by bacterial subculturing for 2 weeks; assay type: functional
[7] = test system: Staphylococcus aureus; assay: Antibacterial activity against methicillin-resistant Staphylococcus aureus USA400 NRS123 clinical isolate preincubated followed by bacterial subculturing for 2 weeks; assay type: functional
[8] = test system: Staphylococcus aureus; assay: Antibacterial activity against methicillin-resistant Staphylococcus aureus USA100 NRS382 clinical isolate after 20 hrs by broth microdilution method; assay type: functional; settings: USA100 NRS382, 20 h
How it was run: (§2)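 CLSI broth microdilution in cation-adjusted Mueller Hinton broth; compounds serially diluted, triplicate samples; 37 °C, 20 h. MIC read visually as lowest concentration with no visible growth; mean of triplicate determinations reported.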

[9] = test system: Staphylococcus aureus; assay: Antibacterial activity against methicillin-resistant Staphylococcus aureus USA400 NRS123 clinical isolate after 20 hrs by broth microdilution method; assay type: functional; settings: USA400 NRS123, 20 h; how it was run: as §2
[10] = test system: Staphylococcus aureus; assay: Antibacterial activity against methicillin-resistant Staphylococcus aureus USA300 NRS384 clinical isolate after 20 hrs by broth microdilution method; assay type: functional; settings: USA300 NRS384, 20 h; how it was run: as §2
[11] = test system: Staphylococcus aureus; assay: Antibacterial activity against vancomycin-resistant Staphylococcus aureus VRSA4 after 20 hrs by broth microdilution method; assay type: functional; settings: VRSA4, 20 h; how it was run: as §2
[12] = test system: Staphylococcus aureus; assay: Antibacterial activity against methicillin-resistant Staphylococcus aureus USA200 NRS383 clinical isolate after 20 hrs by broth microdilution method; assay type: functional; settings: USA200 NRS383, 20 h; how it was run: as §2
[13] = test system: Staphylococcus aureus; assay: Antibacterial activity against Staphylococcus aureus RN4220 NRS107 clinical isolate after 20 hrs by broth microdilution method; assay type: functional; settings: RN4220 NRS107, 20 h; how it was run: as §2
[14] = test system: Staphylococcus aureus; assay: Antibacterial activity against vancomycin-resistant Staphylococcus aureus VRSA10 after 20 hrs by broth microdilution method; assay type: functional; settings: VRSA10, 20 h; how it was run: as §2
[15] = test system: Staphylococcus aureus; assay: Bactericidal activity against methicillin-resistant Staphylococcus aureus USA400 NRS123 clinical isolate after 18 hrs by broth microdilution method; assay type: functional; settings: USA400 NRS123, 18 h; how it was run: as §1
[16] = test system: Staphylococcus aureus; assay: Bactericidal activity against methicillin-resistant Staphylococcus aureus USA300 NRS384 clinical isolate after 18 hrs by broth microdilution method; assay type: functional; settings: USA300 NRS384, 18 h; how it was run: as §1
[17] = test system: Staphylococcus aureus; assay: Bactericidal activity against Staphylococcus aureus RN4220 NRS107 clinical isolate after 18 hrs by broth microdilution method; assay type: functional; settings: RN4220 NRS107, 18 h; how it was run: as §1
[18] = test system: Staphylococcus aureus; assay: Bactericidal activity against methicillin-resistant Staphylococcus aureus USA200 NRS383 clinical isolate after 18 hrs by broth microdilution method; assay type: functional; settings: USA200 NRS383, 18 h; how it was run: as §1
[19] = test system: Staphylococcus aureus; assay: Bactericidal activity against vancomycin-resistant Staphylococcus aureus VRSA10 after 18 hrs by broth microdilution method; assay type: functional; settings: VRSA10, 18 h; how it was run: as §1
[20] = test system: Staphylococcus aureus; assay: Bactericidal activity against vancomycin-resistant Staphylococcus aureus VRSA4 after 18 hrs by broth microdilution method; assay type: functional; settings: VRSA4, 18 h; how it was run: as §1

| Compound | microsomal CLint [1] [µL/min/mg] | Activity [2] | half-life [3] [h] | Activity [4] | MBC [5] [µg/mL] | Activity [6] | Activity [7] | MIC [8] [µg/mL] | MIC [9] [µg/mL] | MIC [10] [µg/mL] | MIC [11] [µg/mL] | MIC [12] [µg/mL] | MIC [13] [µg/mL] | MIC [14] [µg/mL] | MBC [15] [µg/mL] | MBC [16] [µg/mL] | MBC [17] [µg/mL] | MBC [18] [µg/mL] | MBC [19] [µg/mL] | MBC [20] [µg/mL] |
| --- | --- | --- | --- | --- | --- | --- | --- | --- | --- | --- | --- | --- | --- | --- | --- | --- | --- | --- | --- | --- |
| C/C(=N\NC(=N)N)c1ccc(NC(=O)Nc2ccc(C(C)(C)C)cc2)cc1 | 20 | Active | 2.9 | Active | 128 (≈ 349 µM) | Active | Active | 64 (≈ 175 µM) |  |  |  |  |  |  |  |  |  |  |  |  |
| CCC(CC)COc1ccc(NC(=O)Nc2ccc(/C(C)=N/NC(=N)N)cc2)cc1 |  | Active |  | Active |  | Active | Active | 128 (≈ 312 µM) |  |  |  |  |  |  |  |  |  |  |  |  |
| C/C(=N\NC(=N)N)c1ccc(NC(=O)c2cc(-c3ccccc3)n(C)n2)cc1 |  |  |  |  |  |  |  |  | > 32 |  |  |  |  |  |  |  |  |  |  |  |
| C/C(=N\NC(=N)N)c1ccc(NC(=O)Nc2ccc(OCC(C)C)cc2)cc1 |  | Active |  | Active | 8 (≈ 20.9 µM) | Active | Active | 8 (≈ 20.9 µM) | 8 (≈ 20.9 µM) | 4 (≈ 10.5 µM) | 4 (≈ 10.5 µM) | 4 (≈ 10.5 µM) | 4 (≈ 10.5 µM) | 4 (≈ 10.5 µM) | 16 (≈ 41.8 µM) | 8 (≈ 20.9 µM) | 4 (≈ 10.5 µM) | 4 (≈ 10.5 µM) | 8 (≈ 20.9 µM) | 8 (≈ 20.9 µM) |
| CCCOc1ccc(NC(=O)Nc2ccc(/C(C)=N/NC(=N)N)cc2)cc1 |  | Active |  | Active | 8 (≈ 21.7 µM) | Active | Active | 8 (≈ 21.7 µM) | 4 (≈ 10.9 µM) | 8 (≈ 21.7 µM) | 8 (≈ 21.7 µM) | 8 (≈ 21.7 µM) | 8 (≈ 21.7 µM) | 8 (≈ 21.7 µM) | 16 (≈ 43.4 µM) | 16 (≈ 43.4 µM) | 8 (≈ 21.7 µM) | 16 (≈ 43.4 µM) | 16 (≈ 43.4 µM) | 8 (≈ 21.7 µM) |
| CCCCCCCCCOc1ccc(NC(=O)Nc2ccc(/C(C)=N/NC(=N)N)cc2)cc1 |  | Active |  | Active | 32 (≈ 70.7 µM) | Active | Active | 32 (≈ 70.7 µM) | 32 (≈ 70.7 µM) | 32 (≈ 70.7 µM) | 16 (≈ 35.4 µM) | 16 (≈ 35.4 µM) | 32 (≈ 70.7 µM) | 32 (≈ 70.7 µM) | 64 (≈ 141 µM) | 32 (≈ 70.7 µM) | 64 (≈ 141 µM) | 32 (≈ 70.7 µM) | 32 (≈ 70.7 µM) | 16 (≈ 35.4 µM) |
| C/C(=N\NC(=N)N)c1ccc(NC(=O)c2cccc(Oc3ccccc3)c2)cc1 |  |  |  |  |  |  |  |  | 16 (≈ 41.3 µM) |  |  |  |  |  |  |  |  |  |  |  |
| C/C(=N\NC(=N)N)c1ccc(NC(=O)Cc2cc(F)cc(F)c2)cc1 |  |  |  |  |  |  |  |  | 16 (≈ 46.3 µM) |  |  |  |  |  |  |  |  |  |  |  |
| C/C(=N\NC(=N)N)c1ccc(NC(=O)Nc2ccc(OC3CCCC3)cc2)cc1 |  | Active |  | Active | 64 (≈ 162 µM) | Active | Active | 64 (≈ 162 µM) |  |  |  | 64 (≈ 162 µM) |  |  |  |  |  | 128 (≈ 324 µM) |  |  |
| CCCCCCOc1ccc(NC(=O)Nc2ccc(/C(C)=N/NC(=N)N)cc2)cc1 |  | Active |  | Active | 4 (≈ 9.74 µM) | Active | Active | 4 (≈ 9.74 µM) | 8 (≈ 19.5 µM) | 8 (≈ 19.5 µM) | 8 (≈ 19.5 µM) | 4 (≈ 9.74 µM) | 8 (≈ 19.5 µM) | 8 (≈ 19.5 µM) | 16 (≈ 39 µM) | 16 (≈ 39 µM) | 8 (≈ 19.5 µM) | 8 (≈ 19.5 µM) | 8 (≈ 19.5 µM) | 8 (≈ 19.5 µM) |
| CCCCCCCOc1ccc(NC(=O)Nc2ccc(/C(C)=N/NC(=N)N)cc2)cc1 |  | Active |  | Active | 16 (≈ 37.7 µM) | Active | Active | 16 (≈ 37.7 µM) | 16 (≈ 37.7 µM) | 16 (≈ 37.7 µM) | 8 (≈ 18.8 µM) | 8 (≈ 18.8 µM) | 8 (≈ 18.8 µM) | 16 (≈ 37.7 µM) | 16 (≈ 37.7 µM) | 16 (≈ 37.7 µM) | 8 (≈ 18.8 µM) | 8 (≈ 18.8 µM) | 16 (≈ 37.7 µM) | 8 (≈ 18.8 µM) |
| C/C(=N\NC(=N)N)c1ccc(NC(=O)c2cc(C)oc2C)cc1 |  |  |  |  |  |  |  |  | 24 (≈ 76.6 µM) |  |  |  |  |  |  |  |  |  |  |  |
| C/C(=N\NC(=N)N)c1ccc(NC(=O)Nc2ccc(OCc3ccccc3)cc2)cc1 |  | Active |  | Active | > 128 | Active | Active | 4 (≈ 9.6 µM) | 8 (≈ 19.2 µM) | 8 (≈ 19.2 µM) | 8 (≈ 19.2 µM) | 8 (≈ 19.2 µM) | 8 (≈ 19.2 µM) | 8 (≈ 19.2 µM) | > 64 | 8 (≈ 19.2 µM) | 8 (≈ 19.2 µM) | 16 (≈ 38.4 µM) | > 64 | 8 (≈ 19.2 µM) |

Reference: ChEMBL document CHEMBL4014276, “Diphenylurea derivatives for combating methicillin- and vancomycin-resistant Staphylococcus aureus” (Eur J Med Chem, 2017)
